Data on one molecule can be found in ChEMBL document CHEMBL3580567 (J Med Chem, 2015).

In data set [1] the target is T1, Melatonin receptor type 1A (Homo sapiens, UniProt P48039). The data set can be described thus: Agonist activity at human recombinant melatonin receptor-1 expressed in CHO cells assessed as effect on impedance by cellular dielectric spectroscopy relative to melatonin. The format is cell-based.
The nature of data set [2]: Thermodynamic solubility in buffer at pH 5.5 after 24 hrs by UV spectra analysis. It counts as physicochemical. To be noted: read-out: Therm_solubility.
Data set [3] has as its target T2, Melatonin receptor type 1B (Homo sapiens) (UniProt P49286).
T2 sequence (whole entry): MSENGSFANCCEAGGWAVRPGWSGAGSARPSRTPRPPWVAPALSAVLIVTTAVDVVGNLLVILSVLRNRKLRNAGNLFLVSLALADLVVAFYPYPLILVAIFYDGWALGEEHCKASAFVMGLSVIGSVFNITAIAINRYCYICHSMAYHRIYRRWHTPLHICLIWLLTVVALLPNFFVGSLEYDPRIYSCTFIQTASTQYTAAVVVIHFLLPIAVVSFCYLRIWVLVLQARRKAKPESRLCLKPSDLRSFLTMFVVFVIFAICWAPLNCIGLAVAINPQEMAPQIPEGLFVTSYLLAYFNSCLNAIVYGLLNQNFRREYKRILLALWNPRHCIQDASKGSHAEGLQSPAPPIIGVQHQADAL
In words: Agonist activity at human recombinant melatonin receptor-2 expressed in CHO cells assessed as decrease of cAMP level after 10 mins by HTRF assay relative to melatonin. It counts as functional, cell-based.

In data set [4] the target is T1, Melatonin receptor type 1A. The data set can be described thus: Agonist activity at human melatonin receptor-1 transfected in CHO cell membranes after 1 hr by GTPgammaS binding assay. It counts as functional. In general terms: GTPγS is a poorly hydrolysed GTP analogue; its binding reports G protein activation.
The target in data set [5] is T3, Melatonin receptor type 1B (Homo sapiens, UniProt P49286).
T3 sequence (P49286 whole entry): T2 sequence (whole entry)
In words: Agonist activity at human recombinant melatonin receptor-2 expressed in CHO cells assessed as decrease of cAMP level after 10 mins by HTRF assay. The format is functional, cell-based. Put shortly:
(§1)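 Functional agonist profiling was done by CEREP on cells expressing human recombinant MT receptors. MT1 was read by cellular dielectric spectroscopy and MT2 by homogeneous time-resolved fluorescence. The protocols are those on the company website.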

Data set [6] has as its target T3, Melatonin receptor type 1B. In words: Displacement of 2-[125I]-iodomelatonin from human melatonin receptor-2 transfected in CHO cell membranes after 120 mins.
For a further data set, the species on record is Homo sapiens. The data set can be described thus: Selectivity ratio of Ki for human melatonin receptor-1 to Ki for human melatonin receptor-2.
For data set [7], the target named is T1, Melatonin receptor type 1A. In words: Agonist activity at human melatonin receptor-1 transfected in CHO cell membranes after 1 hr by GTPgammaS binding assay relative to melatonin. It counts as functional. Put shortly: (§2)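 CHO membranes (20 µg/mL) stably expressing human MT1 or MT2 in 20 mM HEPES pH 7.4, 100 mM NaCl, 3 µM GDP, 3 mM MgCl2, 20 µg/mL saponin. Incubated with 0.2 nM [35S]GTPγS for 1 h at rt, then filtered. Non-specific binding defined with 10 µM GTPγS. Seven concentrations in duplicate; EC50 and Emax fitted.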

Data set [8] is described as follows: Induction of primary neuronal stem cell differentiation derived from subgranular zone of dentate gyrus of Wistar rat hippocampus assessed as upregulation of TuJ1 expression at 10 uM incubated for 7 days followed by 48 hrs incubation in presence of serum and absence of EGF by DAPI staining-based fluorescence microscopic analysis in presence of melatonin receptor antagonist luzindole. The format is functional. To be noted: Primary neuron. The procedure, abridged: (§3)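 Neurospheres came from the SGZ of the dentate gyrus of adult male Wistar rats (8-12 weeks). They were grown in DMEM/F12 with 10 ng/mL EGF, 10 ng/mL FGF and B27. After 3 days, cultures were treated with compounds for 7 days. They were then plated on poly-L-lysine coverslips for 48 h with serum and without growth factors. Cells were immunostained for TuJ1 and MAP-2 with DAPI nuclei. Positive cells were counted by fluorescence microscopy in five NS per condition over three independent experiments. Untreated cultures gave basal values.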

Data set [9] can be described thus: Induction of primary neuronal stem cell maturation derived from subgranular zone of dentate gyrus of Wistar rat hippocampus assessed as upregulation of MAP-2 expression at 10 uM incubated for 7 days by DAPI staining-based fluorescence microscopic analysis in presence of melatonin receptor antagonist luzindole. It counts as functional, tissue-based. To be noted: Primary neuron. The procedure, abridged:
as §3

Data set [10] can be described thus: Induction of primary neuronal stem cell differentiation derived from subgranular zone of dentate gyrus of Wistar rat hippocampus assessed as upregulation of TuJ1 expression at 10 uM incubated for 7 days followed by 48 hrs incubation in presence of serum and absence of EGF by DAPI staining-based fluorescence microscopic analysis. It counts as functional. As to conditions: Primary neuron. Put shortly:
as §3

Data set [11] can be described thus: Thermodynamic solubility in phosphate buffer at pH 7.4 after 24 hrs by UV spectra analysis. The format is physicochemical. As to conditions: read-out: Therm_solubility. The procedure, abridged:
(§4)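 Thermodynamic solubility: about 1 mg of solid was saturated in 200 µL buffer and stirred 24 h at rt at 320 rpm, then centrifuged. Supernatant was diluted with buffer-MeCN 80:20 and read by UV at its absorbance maximum. Values were quantified against a calibration line from a 10 mM DMSO stock, checked with a quality-control standard. Runs were in triplicate. The buffers were pH 7.4 phosphate 45 mM and NH4Cl for the basic pH.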

The target of data set [12] is T1, Melatonin receptor type 1A. The data set can be described thus: Displacement of 2-[125I]-iodomelatonin from human melatonin receptor-1 transfected in CHO cell membranes after 120 mins.
For data set [13], the target named is T1, Melatonin receptor type 1A. The data set can be described thus: Agonist activity at human recombinant melatonin receptor-1 expressed in CHO cells assessed as effect on impedance by cellular dielectric spectroscopy. The format is cell-based. The procedure, abridged:
as §1

Data set [14] in a line: Permeability of the compound at 100 ug/ml after 240 mins by PAMPA. The format is physicochemical. To be noted: 4 h. Put shortly: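 For PAMPA-BBB, the filter was coated with porcine brain lipid in dodecane (20 mg/mL). Donor compound was 100 µg/mL in PBS:ethanol 70:30, pH 7.4, and the acceptor held PBS:ethanol 70:30. Plates were incubated 240 min at 25 °C. Acceptor concentration was read by UV-Vis at five wavelengths in four wells, over at least three runs. Eleven quality-control standards were included.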
On the technique in general: In PAMPA a lipid-coated filter parts donor from acceptor wells.

Data set [15] is described as follows: Thermodynamic solubility in NH4Cl buffer at pH 9.3 after 24 hrs by UV spectra analysis. The format is physicochemical. To be noted: read-out: Therm_solubility. The procedure, abridged: as §4
The target of data set [16] is T3, Melatonin receptor type 1B. In words: Agonist activity at human melatonin receptor-2 transfected in CHO cell membranes after 1 hr by GTPgammaS binding assay. It counts as functional.
Data set [17] addresses T2, Melatonin receptor type 1B (Homo sapiens). The data set can be described thus: Agonist activity at human melatonin receptor-2 transfected in CHO cell membranes after 1 hr by GTPgammaS binding assay relative to melatonin. The format is functional. Put shortly:
as §2

A short description of data set [18]: Induction of primary neuronal stem cell maturation derived from subgranular zone of dentate gyrus of Wistar rat hippocampus assessed as upregulation of MAP-2 expression at 10 uM incubated for 7 days by DAPI staining-based fluorescence microscopic analysis. It counts as functional. As to conditions: Primary neuron. Put shortly:
as §3

pEC50, pKi: −log10 of the molar value. Values after ≈ are worked out from the molar mass of the structure shown. Active and inactive are the calls of the source. No cut-off for these calls is given here.

T1 sequence (P48039 whole entry): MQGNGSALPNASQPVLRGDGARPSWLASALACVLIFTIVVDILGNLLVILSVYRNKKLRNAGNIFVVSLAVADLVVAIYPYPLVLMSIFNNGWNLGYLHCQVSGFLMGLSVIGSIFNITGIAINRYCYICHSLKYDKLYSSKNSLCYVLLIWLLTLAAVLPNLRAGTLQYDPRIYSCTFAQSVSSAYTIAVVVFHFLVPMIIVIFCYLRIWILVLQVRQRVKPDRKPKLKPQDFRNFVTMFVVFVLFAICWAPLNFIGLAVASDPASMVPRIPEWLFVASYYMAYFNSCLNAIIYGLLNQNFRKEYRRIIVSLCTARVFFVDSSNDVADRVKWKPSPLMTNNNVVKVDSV

By Emax is commonly meant the maximal effect, on the per cent scale that the assay sets. As a reminder, the pEC50 is the EC50 on a negative log10 scale, so that one unit is a factor of ten. For orientation: pKi means −log10 of the Ki, conventionally taken in molar units. Lower therefore signals a large Ki. For `COc1ccc2[nH]cc(CCc3n[nH]c(=O)o3)c2c1`, the Emax in data set [1] came out at 100%; in [3] it was 97%; in [7], 26%; in data set [17] it was 30%. Also, the solubility thermodynamic at 24 h is 1410 µM (≈ 365 µg/mL) in data set [2], 2100 µM (≈ 544 µg/mL) in data set [11] and 7.92 mM (≈ 2050 µg/mL) in data set [15]. Moreover, the pEC50 was 6.49 in data set [4], 8.26 in data set [5], 7.32 in data set [13] and 7.54 in data set [16]. In addition, the pKi in [6] is 8.40; in [12] it was 7.46. Moreover, the Ratio Ki in the data set filed under Homo sapiens is 10. Besides, the outcome in data set [8] and in data set [9] was inactive. Besides, the result in data set [10] and in data set [18] was Active. In addition, the permeability result in data set [14] is listed as “permeable”.
